Reference: ChEMBL document CHEMBL4364339, “Systematically Mitigating the p38α Activity of Triazole-based BET Inhibitors” (ACS Med Chem Lett, 2019)
Active and inactive are the calls of the source. The rule behind the calls is not given here.

Assays:
[1] = tested on: MM1.S; experiment: Antiproliferative activity against human MM1S cells assessed as reduction in cell viability after 69 hrs by Alamar blue assay; format: functional, cell-based
Procedure, shortened: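 MM.1S cell viability, read as EC50 from a nonlinear curve fit; mean ± SEM of three biological replicates, each run in three technical replicates.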

[2] = molecular target: T1, Bromodomain-containing protein 4 (Homo sapiens, UniProt O60885); experiment: Inhibition of BRD4 bromodomain 1 in human MM1S cells assessed as decrease in c-MYC expression after 6 hrs by Western blot analysis; format: cell-based
[3] = molecular target: T1, Bromodomain-containing protein 4; experiment: Inhibition of BRD4 bromodomain 1 (unknown origin) expressed in Escherichia coli Bl21(DE3)-pRARE cells by fluorescence anisotropy
Procedure, shortened: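 BRD4-D1 ligand displacement read by fluorescence anisotropy, reported as IC50; mean and standard deviation of three independent trials; IC50 above 100 μM reported as >100.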

[4] = species: Homo sapiens; experiment: Selectivity index, ratio of Kd for human full length p38-alpha (M1 to S360 residues) expressed in bacterial cells to Kd for human partial length BRD4 bromodomain 2 long isoform (K333 to E460 residues) expressed in bacterial cells; format: cell-based
[5] = molecular target: CREB-binding protein (Homo sapiens, UniProt Q92793); experiment: Binding affinity to human partial length CREBBP (R1081 to G1197 residues) expressed in bacterial expression system by BROMOscan assay
Procedure, shortened: (§1)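 Dissociation constants from BROMOscan competition binding; mean and standard error of two independent trials.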

[6] = molecular target: T1, Bromodomain-containing protein 4; experiment: Binding affinity to human partial length BRD4 bromodomain 2 long isoform (K333 to E460 residues) expressed in bacterial expression system by BROMOscan assay; procedure, shortened: as §1
[7] = molecular target: T1, Bromodomain-containing protein 4; experiment: Binding affinity to human partial length BRD4 bromodomain 1 long isoform (N44 to E168 residues) expressed in bacterial expression system by BROMOscan assay; procedure, shortened: as §1
[8] = molecular target: T1, Bromodomain-containing protein 4; experiment: Inhibition of biotinylated histone H4 peptide binding to BRD4 bromodomain 1 (44 to 168 residues) (unknown origin) after 60 mins by Alphascreen method
[9] = molecular target: SWI/SNF-related matrix-associated actin-dependent regulator of chromatin subfamily A member 2 (Homo sapiens, UniProt P51531); experiment: Binding affinity to human partial length SMARCA2 (S1377 to Q1486 residues) expressed in bacterial expression system by BROMOscan assay; procedure, shortened: as §1
[10] = molecular target: Mitogen-activated protein kinase 14 (Homo sapiens, UniProt Q16539); experiment: Binding affinity to wild-type human full length p38-alpha (M1 to S360 residues) expressed in bacterial expression system by Kinomescan method
Procedure, shortened: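 Kd for p38α from KINOMEscan binding; mean and standard error of two independent trials.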

[11] = species: Homo sapiens; experiment: Selectivity index, ratio of Kd for human full length p38-alpha (M1 to S360 residues) expressed in bacterial cells to Kd for human partial length BRD4 bromodomain 1 long isoform (N44 to E168 residues) expressed in bacterial cells; format: cell-based
[12] = species: Homo sapiens; experiment: Selectivity ratio of compound effect on human full length p38-alpha (M1 to S360 residues) expressed in bacterial cells over compound effect on human partial length BRD4 bromodomain 1 long isoform (N44 to E168 residues) expressed in bacterial cells; format: cell-based

Chain of Mitogen-activated protein kinase 14 (Q16539 whole entry, the tested form may be a part): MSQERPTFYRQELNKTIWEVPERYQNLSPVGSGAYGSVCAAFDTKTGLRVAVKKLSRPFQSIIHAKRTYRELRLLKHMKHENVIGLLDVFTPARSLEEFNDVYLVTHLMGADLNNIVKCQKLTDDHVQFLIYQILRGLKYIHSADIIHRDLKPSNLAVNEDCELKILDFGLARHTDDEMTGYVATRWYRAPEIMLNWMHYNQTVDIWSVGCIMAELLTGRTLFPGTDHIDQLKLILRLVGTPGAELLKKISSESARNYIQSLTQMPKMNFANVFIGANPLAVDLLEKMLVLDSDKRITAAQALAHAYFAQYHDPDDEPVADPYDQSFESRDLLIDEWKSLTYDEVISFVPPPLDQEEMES
Chain of SWI/SNF-related matrix-associated actin-dependent regulator of chromatin subfamily A member 2 (P51531 whole entry, the tested form may be a part): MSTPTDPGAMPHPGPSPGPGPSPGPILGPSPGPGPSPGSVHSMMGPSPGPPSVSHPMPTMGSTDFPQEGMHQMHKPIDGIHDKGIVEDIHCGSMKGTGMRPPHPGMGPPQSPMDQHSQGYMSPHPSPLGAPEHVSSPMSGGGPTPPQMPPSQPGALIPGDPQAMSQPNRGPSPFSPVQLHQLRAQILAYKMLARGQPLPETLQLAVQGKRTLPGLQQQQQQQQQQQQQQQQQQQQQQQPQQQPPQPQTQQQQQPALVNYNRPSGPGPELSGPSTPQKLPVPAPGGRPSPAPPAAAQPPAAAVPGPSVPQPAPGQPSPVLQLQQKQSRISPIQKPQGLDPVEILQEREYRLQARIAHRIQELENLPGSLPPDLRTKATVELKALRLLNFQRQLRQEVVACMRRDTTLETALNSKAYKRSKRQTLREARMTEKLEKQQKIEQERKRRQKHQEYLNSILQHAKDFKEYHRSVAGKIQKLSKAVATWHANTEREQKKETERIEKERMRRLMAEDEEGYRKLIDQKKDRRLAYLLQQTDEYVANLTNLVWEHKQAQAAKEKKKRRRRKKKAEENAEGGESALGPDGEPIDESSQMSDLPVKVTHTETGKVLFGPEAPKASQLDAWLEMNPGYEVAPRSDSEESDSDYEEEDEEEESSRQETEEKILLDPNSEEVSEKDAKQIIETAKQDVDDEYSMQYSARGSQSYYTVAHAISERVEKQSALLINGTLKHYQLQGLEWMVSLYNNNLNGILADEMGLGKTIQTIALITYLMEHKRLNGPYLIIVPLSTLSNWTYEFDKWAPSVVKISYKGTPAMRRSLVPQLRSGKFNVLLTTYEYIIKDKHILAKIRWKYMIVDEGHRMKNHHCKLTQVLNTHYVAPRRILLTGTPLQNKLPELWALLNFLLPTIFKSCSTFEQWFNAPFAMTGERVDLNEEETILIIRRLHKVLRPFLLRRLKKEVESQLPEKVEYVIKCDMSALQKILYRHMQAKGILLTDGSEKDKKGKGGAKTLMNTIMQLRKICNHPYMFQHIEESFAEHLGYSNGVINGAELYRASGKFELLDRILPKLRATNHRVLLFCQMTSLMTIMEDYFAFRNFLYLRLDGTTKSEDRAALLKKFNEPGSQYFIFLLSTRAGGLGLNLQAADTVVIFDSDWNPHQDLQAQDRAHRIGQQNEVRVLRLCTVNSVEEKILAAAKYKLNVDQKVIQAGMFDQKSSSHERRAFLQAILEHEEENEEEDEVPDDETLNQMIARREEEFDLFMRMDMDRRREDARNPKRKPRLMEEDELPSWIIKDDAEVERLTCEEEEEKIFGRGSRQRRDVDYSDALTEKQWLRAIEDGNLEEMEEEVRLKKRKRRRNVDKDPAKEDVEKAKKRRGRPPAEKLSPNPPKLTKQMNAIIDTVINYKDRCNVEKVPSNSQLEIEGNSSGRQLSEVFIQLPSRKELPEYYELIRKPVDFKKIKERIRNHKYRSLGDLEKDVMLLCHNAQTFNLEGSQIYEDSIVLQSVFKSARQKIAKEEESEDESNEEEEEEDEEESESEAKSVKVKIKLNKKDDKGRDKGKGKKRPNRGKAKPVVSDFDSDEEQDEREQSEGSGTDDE
Chain of CREB-binding protein (Q92793 whole entry, the tested form may be a part): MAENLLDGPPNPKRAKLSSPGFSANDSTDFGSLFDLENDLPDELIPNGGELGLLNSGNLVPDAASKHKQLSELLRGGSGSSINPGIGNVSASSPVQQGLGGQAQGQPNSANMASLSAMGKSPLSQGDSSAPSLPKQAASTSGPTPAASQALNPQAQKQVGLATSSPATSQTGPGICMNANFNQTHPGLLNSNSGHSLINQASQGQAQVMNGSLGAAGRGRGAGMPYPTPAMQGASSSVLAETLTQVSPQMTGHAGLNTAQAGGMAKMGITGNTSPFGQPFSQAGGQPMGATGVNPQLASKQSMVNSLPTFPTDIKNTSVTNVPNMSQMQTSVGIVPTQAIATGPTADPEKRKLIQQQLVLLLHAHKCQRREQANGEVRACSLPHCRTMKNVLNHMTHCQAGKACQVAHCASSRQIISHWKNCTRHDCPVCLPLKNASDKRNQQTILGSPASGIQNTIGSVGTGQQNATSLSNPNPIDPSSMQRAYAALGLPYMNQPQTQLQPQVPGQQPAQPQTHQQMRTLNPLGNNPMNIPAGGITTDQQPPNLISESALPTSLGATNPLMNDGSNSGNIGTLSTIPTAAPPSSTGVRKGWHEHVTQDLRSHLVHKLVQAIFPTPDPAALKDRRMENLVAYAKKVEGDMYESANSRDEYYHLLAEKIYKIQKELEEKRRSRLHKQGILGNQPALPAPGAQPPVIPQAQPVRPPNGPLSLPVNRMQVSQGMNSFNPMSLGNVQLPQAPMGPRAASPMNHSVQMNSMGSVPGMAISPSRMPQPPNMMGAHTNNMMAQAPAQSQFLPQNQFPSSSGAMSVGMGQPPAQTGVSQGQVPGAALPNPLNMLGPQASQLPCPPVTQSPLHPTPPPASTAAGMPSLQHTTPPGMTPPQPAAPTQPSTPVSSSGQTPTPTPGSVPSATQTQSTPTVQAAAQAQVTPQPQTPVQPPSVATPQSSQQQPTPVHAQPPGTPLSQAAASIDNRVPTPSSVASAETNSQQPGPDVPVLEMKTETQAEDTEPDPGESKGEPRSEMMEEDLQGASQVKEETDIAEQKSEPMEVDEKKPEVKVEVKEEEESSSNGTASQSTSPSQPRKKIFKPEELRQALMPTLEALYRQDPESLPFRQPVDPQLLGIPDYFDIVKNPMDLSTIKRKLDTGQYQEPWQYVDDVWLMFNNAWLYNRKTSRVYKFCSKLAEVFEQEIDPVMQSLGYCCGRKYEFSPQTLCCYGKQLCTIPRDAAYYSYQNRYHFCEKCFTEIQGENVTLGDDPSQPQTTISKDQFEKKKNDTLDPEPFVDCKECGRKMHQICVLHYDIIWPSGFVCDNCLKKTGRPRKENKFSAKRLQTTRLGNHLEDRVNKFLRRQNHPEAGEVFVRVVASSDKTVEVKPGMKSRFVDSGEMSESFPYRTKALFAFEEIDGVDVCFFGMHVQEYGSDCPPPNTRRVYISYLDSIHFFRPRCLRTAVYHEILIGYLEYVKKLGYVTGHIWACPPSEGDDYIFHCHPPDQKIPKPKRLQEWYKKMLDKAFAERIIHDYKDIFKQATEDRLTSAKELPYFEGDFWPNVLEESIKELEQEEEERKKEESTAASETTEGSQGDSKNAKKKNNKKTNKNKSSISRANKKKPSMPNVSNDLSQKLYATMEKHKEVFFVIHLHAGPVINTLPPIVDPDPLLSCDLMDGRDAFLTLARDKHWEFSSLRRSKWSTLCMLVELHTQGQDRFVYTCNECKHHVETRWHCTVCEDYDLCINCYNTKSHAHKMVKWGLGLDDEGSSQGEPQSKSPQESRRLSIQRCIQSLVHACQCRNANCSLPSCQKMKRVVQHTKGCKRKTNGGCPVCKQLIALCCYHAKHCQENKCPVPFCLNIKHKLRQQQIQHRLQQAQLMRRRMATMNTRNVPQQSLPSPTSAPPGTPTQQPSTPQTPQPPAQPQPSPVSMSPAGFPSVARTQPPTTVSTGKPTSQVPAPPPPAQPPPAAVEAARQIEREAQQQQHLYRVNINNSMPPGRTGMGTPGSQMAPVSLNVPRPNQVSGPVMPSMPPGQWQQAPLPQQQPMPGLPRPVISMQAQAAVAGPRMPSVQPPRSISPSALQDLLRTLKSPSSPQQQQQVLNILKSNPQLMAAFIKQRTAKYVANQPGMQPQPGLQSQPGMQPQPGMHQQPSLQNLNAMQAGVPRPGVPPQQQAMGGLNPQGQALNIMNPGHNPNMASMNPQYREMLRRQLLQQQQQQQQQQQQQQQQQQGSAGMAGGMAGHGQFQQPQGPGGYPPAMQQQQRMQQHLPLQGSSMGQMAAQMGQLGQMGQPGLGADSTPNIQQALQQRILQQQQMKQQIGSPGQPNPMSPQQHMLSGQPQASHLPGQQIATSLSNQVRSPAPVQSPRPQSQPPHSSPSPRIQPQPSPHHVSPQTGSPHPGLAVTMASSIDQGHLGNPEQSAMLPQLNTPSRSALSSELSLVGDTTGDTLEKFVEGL

Structure (SMILES)	EC50 [1] [µM]	IC50 [3] [µM]	Kd [10] [µM]	also measured
Cc1cc(C)cc(Oc2nccc(-c3c(C)nnn3C3CCN(C(=N)N)CC3)n2)c1	> 50			
Cc1cc(C)cc(Nc2cccc(-c3c(C)nnn3C3CCN(C(=N)N)CC3)n2)c1	> 50		> 25	Kd [5]: 78 µM; Kd [6]: 2.1 µM; Kd [7]: 1.2 µM; Kd [9]: > 100 µM
Cc1cc(C)cc(Nc2cccc(-c3c(-c4ccc(F)cc4)nnn3C3CCNCC3)n2)c1			6.5	
Cc1cc(C)cc(Oc2nccc(-c3c(C4CCCC4)nnn3C3CCNCC3)n2)c1		> 100		
Cc1cc(C)cc(Nc2cccc(-c3c(C)nnn3C3CCNCC3)n2)c1	6.3	3.9		inhibition [2]: Active
Cc1cc(C)cc(Nc2nccc(-c3c(-c4ccc(F)cc4)nnn3C3CCNCC3)n2)c1			0.0022	Selectivity ratio [12]: > 10000
CCCc1nnn(C2CCN(C(=N)N)CC2)c1-c1ccnc(Oc2cc(C)cc(C)c2)n1		> 100		
Cc1cc(C)cc(Oc2cccc(-c3c(C)nnn3C3CCNCC3)n2)c1	2.9			
Cc1cc(C)cc(Oc2nccc(-c3c(-c4ccc(F)cc4)nnn3C3CCNCC3)n2)c1		> 100	0.12	IC50 [8]: 27 µM

Now from value to compound, other results behind:

EC50 [1] [µM]	IC50 [3] [µM]	Kd [10] [µM]	Structure (SMILES)	also measured
6.6	11		Cc1cc(C)cc(Oc2nccc(-c3c(C)nnn3C3CCNCC3)n2)c1	inhibition [2]: Active
	> 100		Cc1cc(C)cc(Oc2cncc(-c3c(C)nnn3C3CCN(C(=N)N)CC3)c2)c1	
	> 100		Cc1cc(C)cc(Oc2nccc(-c3c(C(C)C)nnn3C3CCN(C(=N)N)CC3)n2)c1	
> 50		> 200	Cc1cc(C)cc(Oc2cccc(-c3c(C)nnn3C3CCN(C(=N)N)CC3)n2)c1	Ratio [4]: > 100; Kd [5]: > 100 µM; Kd [6]: 0.94 µM; Kd [7]: 1.1 µM; IC50 [8]: 1.7 µM; Kd [9]: > 100 µM; Ratio [11]: > 100
		5	Cc1cc(C)cc(Oc2cccc(-c3c(-c4ccc(F)cc4)nnn3C3CCNCC3)n2)c1	
	> 100		Cc1cc(C)cc(Oc2nccc(-c3c(C4CCCCC4)nnn3C3CCNCC3)n2)c1	
	> 100		Cc1cc(C)cc(Oc2nccc(-c3c(C(C)(C)C)nnn3C3CCNCC3)n2)c1	
